These results are taken from ChEMBL document CHEMBL5154634, “A Modular Synthetic Route Involving N-Aryl-2-nitrosoaniline Intermediates Leads to a New Series of 3-Substituted Halogenated Phenazine Antibacterial Agents” (J Med Chem, 2021).

For orientation: MIC means the least concentration at which growth counts as inhibited. As usually defined, the pIC50 is the negative decadic logarithm of the IC50, by convention in mol/L.

The test system of data set [1] is Staphylococcus aureus. In words: Antibacterial activity against Staphylococcus aureus UAMS-1 infected in BALB/c mouse dorsal wound infection model assessed as reduction in bacterial load in wound administered topically twice a day for 3 days. In kind it is functional. Particulars: time 3 day. In a few lines: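 Female BALB/c mice, 4–6 weeks old, anesthetized with ketamine/xylazine i.p. 4.5 mm dermal punch wound inoculated with 1×10⁷ CFU in 10 μL. 50 μL PEG 400/3350 ointment or vehicle given 45 min post-inoculation, then every 12 h for 3 days. Tissue excised with 7 mm punch, homogenized, plated on ChromoAgar; CFU per lesion.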

Data set [2] has as its system Staphylococcus aureus. As to the kind of experiment: Induction of iron starvation in methicillin-resistant Staphylococcus aureus BAA-1707 biofilms assessed as upregulation of MW0695 gene expression at 1 uM incubated for 4 hrs by RT-qPCR analysis. In kind it is functional. In a few lines: (§1)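 MRSA BAA-1707 grown in TSB with 0.5% glucose to OD600 ~0.8–1.0, then biofilms formed 20 h at 37 °C statically in gelatin-coated 24-well plates. Biofilms treated 4 h at 37 °C with compound (1 μM or 1/10 MBEC) or DMSO vehicle. RNA extracted; only RIN ≥7 samples used. One-step SYBR RT-qPCR; ΔCT normalised to ptaA. Three independent experiments.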
(In general: Quantitative PCR measures a nucleic acid by following its amplification.)

Data set [3] deals with Staphylococcus aureus. As to the kind of experiment: Antibiofilm activity against methicillin-resistant Staphylococcus aureus BAA-1707 biofilms assessed as biofilm eradication incubated for 24 hrs followed by incubation for 24 hrs in fresh medium by Calgary biofilm device assay. The format is functional. In a few lines:
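Calgary biofilm device. Mid-log culture diluted 1000-fold in TSB with 0.5% glucose; biofilms grown on pegs 24 h at 37 °C. Pegs washed and challenged with twofold compound dilutions for 24 h at 37 °C, then moved to fresh medium for 24 h. MBEC is the lowest concentration leaving wells non-turbid. At least three independent experiments.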

Data set [4] deals with Staphylococcus aureus. As to the kind of experiment: Induction of iron starvation in methicillin-resistant Staphylococcus aureus BAA-1707 biofilms assessed as upregulation of MW0695 gene expression at 1/10XMBEC incubated for 4 hrs by RT-qPCR analysis. The format is functional. In outline: as §1
Data set [5] has as its system Staphylococcus aureus. As to the kind of experiment: Antibacterial activity against methicillin-resistant Staphylococcus aureus clinical isolate 2 assessed as bacterial growth inhibition. The format is functional.
Data set [6] relates to Staphylococcus aureus. As to the kind of experiment: Antibacterial activity against methicillin-resistant Staphylococcus aureus BAA-44 assessed as bacterial growth inhibition incubated for 16 hrs by broth microdilution susceptibility test. In kind it is functional. In outline: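 CLSI broth microdilution with 11 twofold dilutions (0.05–50 μM). Medium was LB for the staphylococci and BHI for VRE 700221. About 10^5 cells per well from a log-phase culture. […] DMSO vehicle up to 0.5% v/v. At least three independent experiments.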
For orientation: Dilution methods test growth across graded concentrations, often in twofold steps.

In data set [7] the test system is Staphylococcus aureus. As to the kind of experiment: Antibacterial activity against methicillin-resistant Staphylococcus aureus 138 assessed as bacterial growth inhibition. The format is functional.
For data set [8], the system named is Staphylococcus aureus. In words: Antibacterial activity against methicillin-resistant Staphylococcus aureus BAA-1707 assessed as bacterial growth inhibition incubated for 16 hrs by broth microdilution susceptibility test. The format is functional. In a few lines:
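CLSI broth microdilution with 11 twofold dilutions (0.05–50 μM). About 10^5 cells per well from a log-phase culture. DMSO vehicle up to 0.5% v/v. At least three independent experiments.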

A further data set has as its system Streptococcus pneumoniae. As to the kind of experiment: Antibacterial activity against Streptococcus pneumoniae ATCC 6303 assessed as bacterial growth inhibition incubated for 16 to 20 hrs by turbidity based analysis. In kind it is functional. Particulars: time 16-20 hrs.
Another data set deals with HeLa. In words: Cytotoxicity against human HeLa cells assessed as reduction in cell viability incubated for 24 hrs by LDH release assay. The format is toxicity, cell-based. In outline: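 HeLa cells in DMEM with 10% FBS, treated at 70–80% confluence with 25, 50 and 100 μM for 24 h. LDH in supernatant measured by 30 min reaction at room temperature, then stop solution and absorbance at 490 nm. Controls: 2% Triton X-100 (maximum), medium only, DMSO vehicle. Three independent experiments.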
A general note: LDH leaks from cells whose membrane has failed.

The next data set has as its system Enterococcus faecalis. In words: Antibacterial activity against Enterococcus faecalis OG1RF ATCC 47077 infected in C57BL/6J mouse dorsal wound infection model assessed as reduction in bacterial load in wound administered topically once a day for 3 days. The conditions noted are these: time 3 day. The format is functional. In outline:
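Female C57BL/6J mice, 7 weeks old. 3 mm dorsal punch wound infected with 20 μL of 6×10¹⁰ CFU/mL and covered with Tegaderm. From 24 h post-infection, PEG 400/PEG 3350 ointment or PEG vehicle applied topically once daily. Day 3 wounds excised, homogenized in PBS and plated on TSA with rifampicin and fusidic acid for CFU.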

pIC50: −log10 of the molar value. In brackets after ≈: the same amount, converted by molar mass. Activity calls are given as the source filed them. No cut-off for these calls is given here. Where only a bound is given, the exact number is not on record here.

On to `Cc1cccc2nc3c(O)c(Br)c(Cl)c(Br)c3nc12`, for which the Activity in the data set on Staphylococcus aureus [1] came to 0.82 log10CFU; in the data set with Enterococcus faecalis, 1.73 log10CFU. Further, the result in the data set on Staphylococcus aureus [2] and in the data set with Staphylococcus aureus [4] was Active. For the same compound, the MBEC in the data set with Staphylococcus aureus [3] came out at 1.56 µM. Moreover, the MIC in the data set with Staphylococcus aureus [5] was found to be 0.06 µM (≈ 0.0241 µg/mL); with Staphylococcus aureus [6] it was 0.08 µM (≈ 0.0322 µg/mL); in the data set with Staphylococcus aureus [7], 0.06 µM (≈ 0.0241 µg/mL); with Staphylococcus aureus [8], 0.05 µM (≈ 0.0201 µg/mL); in the data set with Streptococcus pneumoniae it was 0.5 µM (≈ 0.201 µg/mL). Also, the pIC50 with HeLa was below 4.00.
